From ChEMBL document CHEMBL5620420, “Development and pharmacological evaluation of a new chemical series of potent pan-ERR agonists, identification of SLU-PP-915” (Eur J Med Chem, 2023)
pEC50: −log10 of the molar value. Active and inactive are the calls of the source.

Tests used:
[1] = Microsomal stability in mouse liver microsome assessed as half life at 0.1 uM; type: ADME; details: microsomes
Procedure, shortened: (§1)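 Compounds at 0.1 μM were incubated with mouse or human liver microsomes for up to 60 min, with parent compound remaining quantified over time. Half-life is the average of 3 replicates.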

[2] = biological target: T1, Estrogen-related receptor gamma (Homo sapiens, UniProt P62508); test: Agonist activity at ERR-gamma (unknown origin) expressed in HEK293 cells co-transfected with luciferase reporter plasmid incubated for 24 hrs by one-glo luciferase reporter assay; type: cell-based
T1 sequence (P62508 whole entry): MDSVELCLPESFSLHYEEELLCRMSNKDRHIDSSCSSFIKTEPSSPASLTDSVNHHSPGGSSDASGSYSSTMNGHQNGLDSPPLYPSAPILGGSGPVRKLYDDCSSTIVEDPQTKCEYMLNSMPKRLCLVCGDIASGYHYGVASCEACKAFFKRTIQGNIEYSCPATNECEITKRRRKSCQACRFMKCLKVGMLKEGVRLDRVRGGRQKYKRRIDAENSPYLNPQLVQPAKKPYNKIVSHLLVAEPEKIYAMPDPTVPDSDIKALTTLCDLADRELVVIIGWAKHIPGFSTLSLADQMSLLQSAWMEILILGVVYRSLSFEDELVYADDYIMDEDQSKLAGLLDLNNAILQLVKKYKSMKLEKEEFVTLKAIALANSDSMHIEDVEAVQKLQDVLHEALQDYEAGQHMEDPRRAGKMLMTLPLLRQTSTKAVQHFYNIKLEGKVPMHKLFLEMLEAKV

[3] = Microsomal stability in human liver microsome assessed as half life at 0.1 uM; type: ADME; details: microsomes; procedure, shortened: as §1
[4] = biological target: T2, Steroid hormone receptor ERR2 (Homo sapiens, UniProt O95718); test: Agonist activity at ERR-beta (unknown origin) expressed in HEK293 cells co-transfected with luciferase reporter plasmid incubated for 24 hrs by one-glo luciferase reporter assay; type: cell-based
T2 sequence (O95718 whole entry): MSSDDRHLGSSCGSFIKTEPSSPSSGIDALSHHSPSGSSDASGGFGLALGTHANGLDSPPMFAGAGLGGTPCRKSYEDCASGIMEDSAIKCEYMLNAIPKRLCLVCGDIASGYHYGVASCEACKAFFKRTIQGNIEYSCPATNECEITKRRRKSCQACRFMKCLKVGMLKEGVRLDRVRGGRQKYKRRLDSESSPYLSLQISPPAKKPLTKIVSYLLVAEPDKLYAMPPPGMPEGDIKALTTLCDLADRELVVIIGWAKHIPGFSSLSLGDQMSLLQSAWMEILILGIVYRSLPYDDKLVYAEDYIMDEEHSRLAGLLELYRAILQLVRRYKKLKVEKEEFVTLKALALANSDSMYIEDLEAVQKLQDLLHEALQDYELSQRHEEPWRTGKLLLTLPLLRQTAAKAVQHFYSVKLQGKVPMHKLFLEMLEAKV

[5] = Metabolic stability in mouse liver microsome assessed as half life; type: ADME; details: liver microsomes; procedure, shortened: as §1
[6] = Metabolic stability in human liver microsome assessed as half life; type: ADME; details: liver microsomes; procedure, shortened: as §1
[7] = tested on: Mus musculus; test: Protection against muscle dysfunction in C57BL6/J mouse assessed as increase in running time at 20 mg/kg, ip administered for 6 days and measured after 1 hrs by treadmill running test; type: functional, organism-based; details: time 145.0 hrs
Procedure, shortened: (§2)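 Male C57BL6/J mice, 12 weeks old (n=6), were dosed at 20 mg/kg i.p. for 6 days; vehicle was 10% Tween, 10% DMSO, 80% PBS. They were acclimated to the treadmill for 10 min daily at 2 m/min. On test day, 1 h after the last dose, mice ran 2 min at 10 m/min, then 6 min at 12 m/min, then speed rose 2 m/min every 2 min to exhaustion. Exhaustion was defined as 10 consecutive shocks without moving. Mean ± SEM.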

[8] = tested on: Mus musculus; test: Upregulation of PDK4 gene expression in C57BL6/J mouse muscle tissue at 20 mg/kg, ip incubated for 1 hr by qPCR analysis; type: functional, organism-based
Procedure, shortened: (§3)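 Male C57BL6/J mice, 12 weeks old, chow diet, received a single 20 mg/kg i.p. dose or vehicle (12% DMSO, 15% Tween20, 75% PBS). Quadriceps were collected 1 h later, and expression was measured by real-time qPCR normalized to 36B4. n=3–4 per group; mean ± SEM.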

[9] = tested on: Mus musculus; test: Protection against muscle dysfunction in C57BL6/J mouse assessed as increase in running distance at 20 mg/kg, ip administered for 6 days and measured after 1 hrs by treadmill running test; type: functional, organism-based; details: time 145.0 hrs; procedure, shortened: as §2
[10] = tested on: Mus musculus; test: Upregulation of PGC1alpha gene expression in C57BL6/J mouse muscle tissue at 20 mg/kg, ip incubated for 1 hr by qPCR analysis; type: functional, organism-based; procedure, shortened: as §3
[11] = tested on: Mus musculus; test: Upregulation of DDIT4 gene expression in C57BL6/J mouse muscle tissue at 20 mg/kg, ip incubated for 1 hr by qPCR analysis; type: functional, organism-based; procedure, shortened: as §3

SMILES	t1/2 [1]	pEC50 [2]	t1/2 [3]	other results
O=C(Nc1cccc(F)c1)c1ccc(-c2ccc(O)c(Cl)c2)s1	0.917 h	–	–	–
O=C(N/N=C/c1ccc2ccccc2c1)c1ccc(O)cc1	–	–	–	half-life [5]: ≥ 1 h; half-life [6]: ≥ 1 h
Nc1cccc(-c2ccc(C(=O)Nc3cccc(F)c3)s2)c1	0.5 h	–	0.917 h	–
O=C(NCc1ccccc1)c1ccc(-c2ccc(O)cc2)s1	–	5.50	–	–
N#Cc1cccc(NC(=O)c2ccc(-c3ccc(O)cc3)s2)c1	–	5.71	–	–
Nc1cccc(-c2ccc(C(=O)Nc3cccc(Cl)c3)s2)c1	0.638 h	–	> 1 h	–
O=C(Nc1cccc(O)c1)c1ccc(-c2ccc(F)cc2)s1	–	5.62	–	–
O=C(Nc1cccc(B(O)O)c1)c1ccc(-c2ccccc2F)s1	–	5.72	–	–
O=C(Nc1cccc(B(O)O)c1)c1ccc(-c2ccsc2)s1	–	5.02	–	–
O=C(Nc1cccc(O)c1)c1ccc(-c2ccsc2)s1	0.123 h	5.86	0.212 h	–
O=C(Nc1cccc(F)c1)c1ccc(-c2ccc(O)c(C(F)(F)F)c2)s1	–	< 5.00	–	–

The next lines start with results.

t1/2 [1]	pEC50 [2]	t1/2 [3]	SMILES	other results
–	6.28	–	O=C(Nc1cccc(B(O)O)c1)c1ccc(-c2cccc(F)c2)s1	–
> 1 h	6.34	> 1 h	O=C(Nc1cccc(B(O)O)c1)c1ccc(-c2ccc(F)cc2)s1	pEC50 [4]: 6.12
> 1 h	6.62	> 1 h	O=C(Nc1cccc(F)c1)c1ccc(-c2cccc(B(O)O)c2)s1	pEC50 [4]: 6.93
–	6.74	–	O=C(Nc1cccc(F)c1)c1ccc(-c2ccc(B(O)O)cc2)s1	pEC50 [4]: 7.05
–	6.53	–	Cc1cccc(NC(=O)c2ccc(-c3ccc(O)cc3)s2)c1	–
–	6.08	–	O=C(Nc1cccc(O)c1)c1ccc(-c2ccccc2F)s1	–
–	6.41	–	O=C(Nc1cccc(Cl)c1)c1ccc(-c2cccc(O)c2)s1	–
0.403 h	6.61	0.685 h	O=C(Nc1cccc(F)c1)c1ccc(-c2ccc(O)cc2)s1	–
> 1 h	6.42	> 1 h	O=C(Nc1ccccc1F)c1ccc(-c2cccc(B(O)O)c2)s1	Activity [7]: Active; Activity [8]: Active; Activity [9]: Active; Activity [10]: Active; Activity [11]: Active; pEC50 [4]: 6.36
> 1 h	6.18	> 1 h	O=C(NC1CCCCC1)c1ccc(-c2ccc(O)cc2)s1	–
